# Experimental data reported in ChEMBL document CHEMBL1143766, “Mono- and disalicylic acid derivatives: PTP1B inhibitors as potential anti-obesity drugs” (Bioorg Med Chem, 2007).
# Tests used:
# [1] = target: T1, Tyrosine-protein phosphatase non-receptor type 1 (Homo sapiens, UniProt P18031); experiment: Inhibition of PTP1B
# T1 sequence (P18031 whole entry): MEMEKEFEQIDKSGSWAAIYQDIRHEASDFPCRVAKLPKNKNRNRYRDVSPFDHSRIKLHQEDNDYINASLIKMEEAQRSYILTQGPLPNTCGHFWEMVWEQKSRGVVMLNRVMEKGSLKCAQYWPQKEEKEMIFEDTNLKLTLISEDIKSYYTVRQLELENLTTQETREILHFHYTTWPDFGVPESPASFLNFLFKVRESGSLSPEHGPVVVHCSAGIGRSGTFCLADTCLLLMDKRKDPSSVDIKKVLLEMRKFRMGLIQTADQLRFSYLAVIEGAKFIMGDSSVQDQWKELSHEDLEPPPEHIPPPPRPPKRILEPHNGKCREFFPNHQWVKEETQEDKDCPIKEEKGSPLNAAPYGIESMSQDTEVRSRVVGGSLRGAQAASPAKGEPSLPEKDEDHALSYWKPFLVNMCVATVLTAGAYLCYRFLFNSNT
# Procedure, shortened: (§1)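 Enzymes expressed in E. coli and purified: native PTP1B at 2.1 µg/mL, SHP-1 catalytic domain at 5 µg/mL. Buffer 100 mM Hepes, 5 mM EDTA, pH 7.0, 37 °C. Enzyme preincubated 10 min with inhibitor in DMSO, then 2 mM pNPP (final) added. Reaction 3 min, quenched with NaOH, p-nitrophenol read at 405 nm. IC50 taken over a range of inhibitor concentrations.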
# [2] = target: T2, Tyrosine-protein phosphatase non-receptor type 2 (Homo sapiens, UniProt P17706); experiment: Inhibition of TC-PTP
# T2 sequence (P17706 whole entry): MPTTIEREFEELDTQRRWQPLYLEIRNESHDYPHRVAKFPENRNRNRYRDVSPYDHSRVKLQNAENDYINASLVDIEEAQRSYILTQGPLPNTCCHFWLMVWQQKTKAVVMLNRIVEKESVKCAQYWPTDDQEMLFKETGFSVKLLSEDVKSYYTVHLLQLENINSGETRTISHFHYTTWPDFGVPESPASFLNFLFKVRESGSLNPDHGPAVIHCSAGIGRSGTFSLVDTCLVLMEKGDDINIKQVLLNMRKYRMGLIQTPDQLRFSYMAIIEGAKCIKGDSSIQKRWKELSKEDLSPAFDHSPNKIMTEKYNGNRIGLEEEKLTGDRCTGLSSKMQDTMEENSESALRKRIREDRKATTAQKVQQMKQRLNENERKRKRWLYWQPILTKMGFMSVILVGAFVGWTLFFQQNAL
# Procedure, shortened: (§2)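 Commercial LAR-D1 (membrane-proximal catalytic domain) and TC-PTP, each at 33 U/mL. Run at 37 °C in 100 mM Hepes, 5 mM EDTA, pH 7.0. Inhibitor in DMSO preincubated 10 min before 2 mM pNPP (final) added. After 3 min, quenched with NaOH and A405 read. IC50 from a range of inhibitor concentrations.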
# [3] = target: Tyrosine-protein phosphatase non-receptor type 6 (Homo sapiens, UniProt P29350); experiment: Inhibition of SHP-1 catalytic domain; procedure, shortened: as §1
# Tyrosine-protein phosphatase non-receptor type 6, sequence (P29350 whole entry, the tested form may be a part): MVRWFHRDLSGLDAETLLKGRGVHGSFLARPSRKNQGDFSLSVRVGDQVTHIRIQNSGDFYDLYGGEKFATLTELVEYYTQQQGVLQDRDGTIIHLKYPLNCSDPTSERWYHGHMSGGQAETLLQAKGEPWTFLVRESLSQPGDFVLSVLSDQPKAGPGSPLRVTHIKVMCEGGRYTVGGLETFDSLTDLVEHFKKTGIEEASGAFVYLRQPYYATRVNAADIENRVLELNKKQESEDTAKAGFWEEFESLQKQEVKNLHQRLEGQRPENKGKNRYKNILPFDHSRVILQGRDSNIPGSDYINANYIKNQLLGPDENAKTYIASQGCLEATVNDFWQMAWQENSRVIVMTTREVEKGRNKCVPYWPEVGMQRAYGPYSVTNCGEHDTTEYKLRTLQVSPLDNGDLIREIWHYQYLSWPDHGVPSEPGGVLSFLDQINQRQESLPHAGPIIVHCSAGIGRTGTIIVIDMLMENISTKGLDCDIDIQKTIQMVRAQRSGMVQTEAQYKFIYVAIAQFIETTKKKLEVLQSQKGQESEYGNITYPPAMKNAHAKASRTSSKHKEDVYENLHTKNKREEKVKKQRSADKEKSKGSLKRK
# [4] = Inhibition of LAR-D1; design: species or system Homo sapiens; procedure, shortened: as §2
# [5] = target: T3, Tyrosine-protein phosphatase 1 (Saccharomyces cerevisiae S288c, UniProt P25044); experiment: Inhibition of yeast PTP1
# T3 sequence (P25044 whole entry): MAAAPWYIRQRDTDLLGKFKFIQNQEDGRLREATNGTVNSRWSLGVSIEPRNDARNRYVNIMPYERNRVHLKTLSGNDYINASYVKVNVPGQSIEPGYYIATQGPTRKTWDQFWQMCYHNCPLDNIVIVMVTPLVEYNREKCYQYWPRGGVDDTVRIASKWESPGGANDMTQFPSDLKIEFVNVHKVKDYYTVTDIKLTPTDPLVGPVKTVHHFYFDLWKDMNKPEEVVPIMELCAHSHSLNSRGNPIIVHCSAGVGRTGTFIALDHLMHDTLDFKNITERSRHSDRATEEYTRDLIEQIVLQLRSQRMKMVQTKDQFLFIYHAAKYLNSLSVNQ
# Procedure, shortened: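 Yeast PTPase YPTP1 at 30 ng/mL. pNPP hydrolysis at 37 °C, pH 7.0 Hepes/EDTA buffer, 10 min inhibitor preincubation, 2 mM pNPP final, 3 min reaction, NaOH stop, A405. IC50 derived from activity across inhibitor concentrations.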
# [6] = tested on: Mus musculus; experiment: Effect on triglyceride level in HFD-fed C57BL/6J Jms Slc DIO mouse plasma at 5 g/kg of diet after 28 days; assay type: functional
# Procedure, shortened: (§3)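 DIO mice (HFD 8 weeks, then drug in powdered HFD at 5 g/kg diet for 4 weeks) fasted 8 h at the end. Secobarbital 40 mg/kg ip, cardiac-puncture blood into EDTA, plasma spun at 5000g, 10 min, 4 °C and frozen. Enzymatic colour kits, 37 °C. Glucose: 5 min, A505. TG and cholesterol: 5 min, A600. NEFA: 20 min, A550. Means ± SEM, n = 8–9.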
# [7] = tested on: Mus musculus; experiment: Effect on liver weight in HFD-fed C57BL/6J Jms Slc DIO mouse at 5 g/kg of diet after 28 days; assay type: functional
# Procedure, shortened: (§4)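 Male C57BL/6J Jms Slc mice (4 weeks old, 17–19 g), acclimatized 1 week on LFD, then HFD for 8 weeks to induce obesity. Next 4 weeks on powdered HFD with compound kneaded in at 5 g/kg diet (0.5% w/w), dissolved with 2 equiv NaOH in water. Vehicle diet was kneaded with the same volume of water. n = 9/group, LFD lean control n = 8. Body weight recorded every other day. Means ± SEM.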
# [8] = tested on: Mus musculus; experiment: Effect on glucose level in HFD-fed C57BL/6J Jms Slc DIO mouse plasma at 5 g/kg of diet after 28 days; assay type: functional; procedure, shortened: as §3
# [9] = tested on: Mus musculus; experiment: Effect on nonesterified fatty acid level in HFD-fed C57BL/6J Jms Slc DIO mouse plasma at 5 g/kg of diet after 28 days; assay type: functional; procedure, shortened: as §3
# [10] = tested on: Mus musculus; experiment: Effect on total cholesterol in HFD-fed C57BL/6J Jms Slc DIO mouse plasma at 5 g/kg of diet after 28 days; assay type: functional; procedure, shortened: as §3
# [11] = tested on: Mus musculus; experiment: Effect on body weight in HFD-fed C57BL/6J Jms Slc DIO mouse at 5 g/kg of diet after 28 days; assay type: functional; procedure, shortened: as §4
# [12] = tested on: Mus musculus; experiment: Effect on adipose epididymal tissue weight in HFD-fed C57BL/6J Jms Slc DIO mouse at 5 g/kg of diet after 28 days; assay type: functional; procedure, shortened: as §4
# [13] = tested on: Mus musculus; experiment: Effect on adipose retroperitoneal tissue weight in HFD-fed C57BL/6J Jms Slc DIO mouse at 5 g/kg of diet after 28 days; assay type: functional; procedure, shortened: as §4
IC50 [1],Structure (SMILES),further results
> 1000 µM,O=Cc1ccc(O)c(C(=O)O)c1,–
> 1000 µM,O=C(O)c1cc2ccccc2cc1O,–
215 µM,O=C(O)c1cc(F)cc(Cc2cc(F)cc(C(=O)O)c2O)c1O,–
351 µM,O=C(O)c1cc(-c2ccccc2)cc(Br)c1O,–
> 1000 µM,O=C(O)c1cc(S(=O)(=O)O)ccc1O [SULFOSALICYLIC],–
1180 µM,O=C(O)c1cc(Cc2ccccc2)ccc1O,–
> 1000 µM,O=C(O)c1cccc(Br)c1O,–
> 1000 µM,O=C(O)c1cc(F)ccc1O,–
1280 µM,O=C(O)c1cc(-c2ccccc2)ccc1O,–
850 µM,O=C(O)c1ccc2ccccc2c1O [CARBOXYNAPHTHOL],–
148 µM,O=C(O)c1cc(Br)cc(Cc2ccccc2)c1O,–

# Continued, compound first:
Structure (SMILES),IC50 [1],further results
O=C(O)c1cc(Br)cc(Cc2cc(Br)cc(C(=O)O)c2O)c1O,149 µM,–
O=C(O)Cc1cc(O)c(CC(=O)O)cc1O,> 1000 µM,–
O=C(O)c1cccc(Cc2ccccc2)c1O,403 µM,–
O=C(O)c1cc(-c2ccco2)cc(Cc2cc(-c3ccco3)cc(C(=O)O)c2O)c1O,67 µM,–
O=C(O)c1cc(Cc2ccccc2)cc(-c2ccccc2)c1O,65 µM,IC50 [2]: 540 µM; IC50 [3]: 129 µM; IC50 [4]: > 2000 µM; IC50 [5]: 271 µM
O=C(O)c1cc(-c2ccccc2)cc(Cc2ccccc2)c1O,57 µM,–
O=Cc1cc(C(=O)O)c(O)c(C2CCCO2)c1 (stereo not drawn),380 µM,–
O=C(O)c1cc(Cc2cc(C(=O)O)c(O)c(-c3ccccc3)c2)cc(-c2ccccc2)c1O,–,Activity [6]: 42 mg/dL; Activity [7]: 1.03 g; Activity [8]: 300 mg/dL; Activity [9]: 0.24 mEq/L; Activity [10]: 129 mg/dL
O=C(O)c1cc(Cc2ccccc2)cc(Cc2ccccc2)c1O,91 µM,–
O=C(O)c1cccc(-c2ccccc2)c1O,859 µM,–
O=C(O)c1cc(-c2cccs2)cc(Cc2cc(-c3cccs3)cc(C(=O)O)c2O)c1O,27 µM,–
O=C(O)c1cc(Cc2ccccc2)cc(Br)c1O,153 µM,–
O=C(O)c1cc(-c2ccccc2)cc(-c2ccccc2)c1O,84 µM,–
O=C(O)c1cc(-c2ccccc2)cc(Cc2cc(-c3ccccc3)cc(C(=O)O)c2O)c1O,19 µM,Activity [6]: 48 mg/dL; Activity [11]: 28.9 g; IC50 [2]: 156 µM; Ki [2]: 89 µM; Activity [7]: 1.07 g; IC50 [3]: 37 µM; Ki [3]: 9.7 µM; Activity [12]: 0.83 g; IC50 [4]: > 2000 µM; Activity [8]: 280 mg/dL; Activity [13]: 0.26 g; Activity [9]: 0.14 mEq/L; Ki [1]: 6.5 µM; Activity [10]: 133 mg/dL; IC50 [5]: 86 µM
